Consider three molecules from PMC7649109 (International Journal for Parasitology: Drugs and Drug …, 2020).

Structures are written as SMILES. Values joined by “and” are separate entries in the source; they are usually repeats but may differ in a detail not shown here. Identical values can stand only once. Like-named read-outs stand apart in the source and are kept apart here.

In data set [1] the test system is Trypanosoma congolense IL3000. Nature of the data set: resazurin viability assay, T. congolense IL3000 bloodstream forms. It counts as cell-based. Summed up:
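Bloodstream-form parasites were grown in MEM base with 10% goat serum, 14 μL/L β-mercaptoethanol, glutamine and antibiotics at 34 °C/5% CO2. Cells at 5 × 10^4/well were exposed to 23 doubling dilutions plus no-drug controls, with DMSO held at 1% (v/v) per well, for 48 h. Resazurin was then added for a further 24 h. EC50 is the mean ± SEM of ≥3 independent determinations.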
A general note: Alamar Blue is a resazurin reagent that responds to reducing activity.

Data set [2] deals with T. brucei B48. Briefly: resazurin viability assay, multi-drug resistant T. brucei B48. The following applies: for RF (Resistance factor): Table 5; for RF (Resistance factor) / R. F (Resistance factor): B48 versus s427 WT; for EC50: Trypanosoma brucei; for R. F (Resistance factor): Table 1. It counts as cell-based, Trypanosoma brucei. Summed up:
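s427 wild-type and B48 T. b. brucei bloodstream forms cultured in HMI-9 with 10% FBS at 37 °C/5% CO2. Wells of 2 × 10^4 cells received 23 doubling dilutions (1% v/v DMSO) plus no-drug controls for 48 h, followed by resazurin and 24 h more incubation. EC50 from ≥3 independent determinations. […]; unpaired two-tailed t-test versus s427.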

Data set [3] concerns U937 cell line. Briefly: cytotoxicity, resazurin assay on U937 cell line. It is filed as cell-based, human.
A short description of data set [4]: cytotoxicity, resazurin assay on U937 cell line. It counts as cell-based, human. To be noted: human, U937 cells.
The test system of data set [5] is T. brucei S427WT. Nature of the data set: resazurin viability assay, T. brucei s427 wild-type bloodstream forms. It is filed as cell-based. To be noted: Trypanosoma brucei. In short, it runs like this:
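Bloodstream forms grown in complete HMI-9 with 10% fetal bovine serum at 37 °C/5% CO2. 2 × 10^4 cells/well were exposed for 48 h to 23 doubling dilutions of the test compound or extract, with no-drug controls and 1% (v/v) DMSO per well. Resazurin was then added for a further 24 h. EC50 is the mean ± SEM of at least 3 independent determinations.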

The subject of data set [6] is Trypanosoma congolense 6C3. Briefly: resazurin viability assay, diminazene-resistant T. congolense clone 6C3. It is filed as cell-based. The following applies: for RF (Resistance factor): Table 6; for EC50: Trypanosoma congolense, T. congolense 6C3. In short, it runs like this:
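IL3000 and diminazene-resistant 6C3 T. congolense bloodstream forms grown in MEM base with 10% goat serum, 14 μL/L β-mercaptoethanol, glutamine and antibiotics at 34 °C/5% CO2. 5 × 10^4 cells/well exposed to 23 doubling dilutions (1% v/v DMSO) plus no-drug controls for 48 h, then resazurin for a further 24 h. EC50 from ≥3 independent determinations. RF = […]; unpaired two-tailed t-test versus IL3000.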

The test system of data set [7] is RAW 246.7 cell line. Nature of the data set: cytotoxicity, resazurin assay on RAW 246.7 cell line. It counts as cell-based, murine.
Assay in data set [8]: as above
The following applies: mouse, RAW 264.7 macrophage cells (also printed RAW 246.7). It counts as cell-based, murine.

The mark [9] stands for this setting: read-out: EC50, AVG ± SEM, Table 6, purified compounds, n = 3.
Where [10] appears, read: read-out: EC50, AVG ± SEM, Table 5, purified compounds, T. b. brucei B48, n = 3.
Where [11] appears, read: read-out: EC50, AVG ± SEM, Table 5, purified compounds, T. b. brucei s427 WT, n = 3.
Setting [12] is: read-out: EC50, AVG ± SEM, Table 2, control, footnote b: EC50 in μM.

In the case of `C=CC(C)(C)c1c(O)cc2c(c1O)C(=O)C[C@@H](c1ccc(O)cc1)O2` [Compound 2, 6-(1,1-dimethylallyl)naringenin], the 50% effective concentration (EC50) is 7.35 µg/mL and 21.6 µM in data set [1] (setting [9]); 2.28 µg/mL and 6.69 µM in data set [2] (setting [10]); 2.24 µg/mL and 6.58 µM in data set [5] (setting [11]); 5.69 µg/mL and 16.7 µM in data set [6] (setting [9]). In addition, the “RF (Resistance factor)” value in data set [2] came to 1.02; in data set [6] (6C3 versus IL3000), 0.77. The entries for the “Selectivity Index (SI) Tbb427 WT” value in data set [3] (EC50 (U937)/EC50 (T. b. brucei 427 WT)) and in data set [7] (EC50 (RAW 246.7)/EC50 (T. b. brucei 427 WT)) were 22.8 and 35.7, respectively. Also, the “Selectivity Index (SI) TcoIL3000” value in data set [3] (EC50 (U937)/EC50 (T. congolense IL3000)) was 9.0; in data set [7] (EC50 (RAW 246.7)/EC50 (T. congolense IL3000)), 14.0. Besides, the EC50 at 24 h in data set [4] was 51.2 µg/mL and 150 µM; in data set [8] it was 79.9 µg/mL and 235 µM.

On to `N=C(N)c1ccc(/N=N/Nc2ccc(C(=N)N)cc2)cc1` [Diminazene], for which the 50% effective concentration (EC50) in data set [1] (setting [12]) was found to be 0.2 ± 0.03 µM; in data set [1] (setting [9]) it was 0.15 ± 0.03 µM; in data set [6] (setting [12]) it was 1.51 ± 0.09 µM; in data set [6] (setting [9]), 1.45 ± 0.04 µM. For the same molecule, the “R. F (Resistance factor)” value in data set [6] (Table 2, 6C3 versus IL3000) is reported as 7.75. Also, the “RF (Resistance factor)” value in data set [6] (6C3 versus IL3000) was 9.81; in data set [6] (6C3 versus IL3000, listed as diminazene), 9.8.

As for `N=C(N)c1ccc(OCCCCCOc2ccc(C(=N)N)cc2)cc1` [Pentamidine], the “R. F (Resistance factor)” value in data set [2] worked out at 157.84; in data set [2] (listed as pentamidine), 158. Moreover, the “RF (Resistance factor)” value was 144.08 in data set [2] and 144 in data set [2] (listed as pentamidine). The EC50 in data set [2] (read-out: EC50, AVG ± SEM, Table 1, control, footnote b: EC50 in μM, T. brucei B48) is 0.482 ± 0.02 µM; in data set [2] (setting [10]) it was 0.493 ± 0.04 µM; in data set [5] (read-out: EC50, AVG ± SEM, Table 1, control, footnote b: EC50 in μM, T. brucei s427 WT) it was 0.0031 ± 0.0003 µM; in data set [5] (setting [11]), 0.0034 ± 0.0004 µM.

For orientation: EC50 means the concentration giving half of the maximal effect.
